Assay results pooled from the literature.
Protocols differ between the studies behind these lines. Values after ≈ are worked out from the molar mass of the structure shown.

Structure (SMILES)	tested on	test	system	setting	measurement	value
Cc1cccc2c(=O)n(-c3ccccc3)c(SCC(=O)NN=Cc3ccc(OS(C)(=O)=O)cc3)nc12	Klebsiella pneumoniae	microbial growth, well diffusion	–	20 µg/mL	inhibition zone	3 mm
C=C[C@]1(C)C[C@@H](OC(=O)CS[C@@H]2C[C@H]3CC[C@@H](C2)N3C)[C@]2(C)[C@H](C)CC[C@]3(CCC(=O)[C@H]32)[C@@H](C)[C@@H]1O	Streptococcus pneumoniae	microbial growth, agar dilution	ATCC49619	–	MIC	0.0312 µg/mL (≈ 0.0604 µM)
CC1(C)C[C@H]2[C@H]1CC[C@]1(C)CCC[C@@]2(n2cc(CN3CCOCC3)nn2)C1	HT-29	cell growth or viability, CCK-8	–	50 µM	inhibition	45%
CCS(=O)(=O)Oc1ccc(C=NNC(=O)CSc2nc3c(C)cccc3c(=O)n2-c2ccccc2)cc1	Klebsiella pneumoniae	microbial growth, well diffusion	–	20 µg/mL	inhibition zone	2 mm
COc1cccc(C=Nn2c(-c3ccccc3)nc3ccc(Cl)cc3c2=O)c1	LLC-PK1	cell growth or viability, MTT	–	72 h	IC50	177 µM
CC1(C)C[C@H]2[C@H]1CC[C@]1(C)CCC[C@@]2(n2cc(C(=O)O)nn2)C1	HT-29	cell growth or viability, CCK-8	–	50 µM	inhibition	32.3%
CN[C@H](CC(C)C)C(=O)N[C@H]1C(=O)N[C@@H](CC(N)=O)C(=O)N[C@H]2C(=O)N[C@H]3C(=O)N[C@H](C(=O)N[C@H](C(=O)O)c4cc(O)cc(O)c4-c4cc3ccc4O)[C@H](O)c3ccc(c(Cl)c3)Oc3cc2cc(c3O[C@@H]2O[C@H](CO)[C@@H](O)[C@H](O)[C@H]2O[C@H]2C[C@](C)(N)[C@H](O)[C@H](C)O2)Oc2ccc(cc2Cl)[C@H]1O	Streptococcus pneumoniae	microbial growth, agar dilution	ATCC49619	–	MIC	0.5 µg/mL (≈ 0.345 µM)
O=c1c2cc(Cl)ccc2nc(-c2ccccc2)n1N=Cc1c(F)cccc1Cl	LLC-PK1	cell growth or viability, MTT	–	72 h	IC50	46.4 µM
CC1(C)C[C@H]2[C@H]1CC[C@]1(C)CCC[C@@]2(n2cc(CNC(N)=O)nn2)C1	HT-29	cell growth or viability, CCK-8	–	10 µM	inhibition	< 50%
COc1ccc(C=Nn2c(-c3ccccc3)nc3ccc(Cl)cc3c2=O)cc1O	LLC-PK1	cell growth or viability, MTT	–	72 h	IC50	279 µM
Nc1ccc(S(=O)(=O)Nc2ncccn2)cc1	Klebsiella pneumoniae	microbial growth, well diffusion	–	20 µg/mL	inhibition zone	2 mm
CC[C@H]1OC(=O)[C@H](C)[C@@H](O[C@H]2C[C@@](C)(OC)[C@@H](O)[C@H](C)O2)[C@H](C)[C@@H](O[C@@H]2O[C@H](C)C[C@H](N(C)C)[C@H]2O)[C@](C)(O)C[C@@H](C)/C(=N\OCOCCOC)[C@H](C)[C@@H](O)[C@]1(C)O	Streptococcus pneumoniae	microbial growth	–	clinical isolate	MIC90	4 µg/mL (≈ 4.78 µM)
CC1(C)C[C@H]2[C@H]1CC[C@]1(C)CCC[C@@]2(NS(=O)(=O)C(C)(C)C)C1	HT-29	cell growth or viability, CCK-8	–	50 µM	inhibition	71.4%
CC1(C)S[C@@H]2[C@H](NC(=O)[C@H](N)c3ccccc3)C(=O)N2[C@H]1C(=O)O	Streptococcus pneumoniae	microbial growth	–	clinical isolate	MIC90	4 µg/mL (≈ 11.4 µM)
COc1cc(C=NNC(=O)CSc2nc3c(C)cccc3c(=O)n2-c2ccccc2)ccc1OS(C)(=O)=O	Klebsiella pneumoniae	microbial growth, well diffusion	–	20 µg/mL	inhibition zone	3 mm
CC(=O)NC[C@H]1CN(c2ccc(N3CCOCC3)c(F)c2)C(=O)O1	Streptococcus pneumoniae	microbial growth	PRSP	clinical isolate	MIC90	2 µg/mL (≈ 5.93 µM)
CCCS(=O)(=O)Oc1ccc(C=NNC(=O)CSc2nc3ccc(Cl)cc3c(=O)n2-c2ccccc2)cc1OC	Klebsiella pneumoniae	microbial growth, well diffusion	–	20 µg/mL	inhibition zone	2 mm
CC1(C)C[C@H]2[C@H]1CC[C@]1(C)CCC[C@@]2(n2cc(C(=O)NCCN)nn2)C1	HT-29	cell growth or viability, CCK-8	–	50 µM	inhibition	78.3%
CCCS(=O)(=O)Oc1ccc(C=NNC(=O)CSc2nc3c(C)cccc3c(=O)n2-c2ccccc2)cc1	Klebsiella pneumoniae	microbial growth, well diffusion	–	20 µg/mL	inhibition zone	3 mm
Cc1nc(Nc2ncc(C(=O)Nc3c(C)cccc3Cl)s2)cc(N2CC[C@H](O)C2)n1	U2932	cell growth or viability, ATP luminescence	–	10 µM, 72 h	inhibition	58%
O=c1oc2ccccc2c(Nc2ccccc2)c1I	Klebsiella pneumoniae	microbial growth, broth dilution	–	–	MIC90	9 µg/mL (≈ 24.8 µM)
CC1(C)C[C@H]2[C@H]1CC[C@]1(C)CCC[C@@]2(n2cc(C(=O)N3CCNCC3)nn2)C1	HT-29	cell growth or viability, CCK-8	–	10 µM	inhibition	91.6%
CCS(=O)(=O)Oc1ccc(C=NNC(=O)CSc2nc3ccc(Cl)cc3c(=O)n2-c2ccccc2)cc1	Klebsiella pneumoniae	microbial growth, well diffusion	–	20 µg/mL	inhibition zone	2 mm
CC1(C)C[C@H]2[C@H]1CC[C@]1(C)CCC[C@@]2(NS(=O)(=O)c2ccc(OC(F)(F)F)cc2)C1	HT-29	cell growth or viability, CCK-8	–	50 µM	inhibition	75.9%
COc1c(N2C[C@@H]3CCCN[C@@H]3C2)c(F)cc2c(=O)c(C(=O)O)cn(C3CC3)c12	Streptococcus pneumoniae	microbial growth, agar dilution	ATCC49619	–	MIC	0.125 µg/mL (≈ 0.311 µM)
CS(=O)(=O)Oc1ccc(C=NNC(=O)CSc2nc3ccc(Cl)cc3c(=O)n2-c2ccccc2)cc1	Klebsiella pneumoniae	microbial growth, well diffusion	–	20 µg/mL	inhibition zone	2 mm
CC1(C)C[C@H]2[C@H]1CC[C@]1(C)CCC[C@@]2(n2cc(C(=O)NC3CCNCC3)nn2)C1	HT-29	cell growth or viability, CCK-8	–	10 µM	inhibition	68.1%
